Test results as given in ChEMBL document CHEMBL5303300, “EUbOPEN Chemogenomics Library - Multiplex” (2023).
Values joined by “and” are separate entries in the source; they are usually repeats but may differ in a detail not shown here. Identical values can stand only once.

Experiments:
Type in all cases: toxicity, cell-based
U2OS = assay: Multiplex assay against U2OS; details: human, 10 µM, compound concentration 10 uM, number of replicates 2
Summary of the method: (§1)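 Values for tubulin, mitochondrial-mass and membrane-permeability phenotypes are per cents of cells with healthy nuclei. These cells were identified by CellPathfinder machine-learning gating of live cells that had been stained at seeding with Hoechst33342, BioTracker Green Microtubule Cytoskeleton Dye, MitoTracker Red and Annexin V Alexa Fluor 680 and imaged on a CQ1 microscope at 37°C and 5% CO2 after compound addition. The gating first set Hoechst high-intensity objects apart from normal cells, then split normal cells into healthy, pyknosed or fragmented nuclei, and pyknosed cells into mitotic or apoptotic.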

Fibroblast = assay: Multiplex assay against human fibroblast; details: 10 µM, compound concentration 10 uM, number of replicates 2; summary of the method: as §1
HEK-293T = assay: Multiplex assay against HEK293T; details: human, 10 µM, compound concentration 10 uM, number of replicates 2; summary of the method: as §1

C[C@@H]1CC[C@@]2(OC1)O[C@H]1[C@@H](O)[C@H]3[C@@H]4CC[C@H]5C[C@@H](O[C@@H]6O[C@H](CO)[C@H](O[C@@H]7O[C@H](CO)C(O)[C@H](O[C@@H]8OC[C@@H](O)[C@H](O)[C@H]8O)[C@H]7O[C@@H]7O[C@H](CO)[C@H](O)[C@H](O[C@@H]8O[C@H](CO)[C@@H](O)[C@H](O)[C@H]8O)[C@H]7O)[C@H](O)[C@H]6O)[C@H](O)C[C@]5(C)[C@H]4CC[C@]3(C)[C@H]1[C@@H]2C (stereo partly drawn) [DIGITONIN]
Population Apoptotic (%) (U2OS; 12 h): 65% [middle of 4 runs] | Population Healthy Nuclei (%) (U2OS; 12 h): 67% and 87% and 86% and 88% | Population Hoechst High Intensity Objects (%) (U2OS; 12 h): 0% | Population Membrane Permeable-Phenotype (%) (U2OS; 12 h): 0% and 7% and 1% and 3% | Population Mitochondria Different-Phenotype (%) (U2OS; 12 h): 0% and 3% | Population Normal (%) (U2OS; 12 h): 100% | Population Pyknosed Nuclei (%) (U2OS; 12 h): 5% and 3% and 9% | Population Tubulin-Different-Phenotype (%) (U2OS; 12 h): 72% and 92% and 85% and 94% | Population Apoptotic (%) (U2OS; 24 h): 58% [middle of 4 runs] | Population Healthy Nuclei (%) (U2OS; 24 h): 67% and 83% and 85% and 86% | Population Hoechst High Intensity Objects (%) (U2OS; 24 h): 0% | Population Membrane Permeable-Phenotype (%) (U2OS; 24 h): 0% and 2% and 1% | Population Mitochondria Different-Phenotype (%) (U2OS; 24 h): 0% and 2% | Population Normal (%) (U2OS; 24 h): 100% | Population Pyknosed Nuclei (%) (U2OS; 24 h): 13% and 12% and 9% | Population Tubulin-Different-Phenotype (%) (U2OS; 24 h): 65% and 97% and 90% and 96% | Population Apoptotic (%) (U2OS; 48 h): 70% and 100% and 62% and 51% | Population Healthy Nuclei (%) (U2OS; 48 h): 68% and 75% and 92% and 91% | Population Hoechst High Intensity Objects (%) (U2OS; 48 h): 1% and 0% | Population Membrane Permeable-Phenotype (%) (U2OS; 48 h): 3% and 1% and 0% | Population Mitochondria Different-Phenotype (%) (U2OS; 48 h): 5% and 1% and 0% | Population Normal (%) (U2OS; 48 h): 98% and 100% and 99% | Population Pyknosed Nuclei (%) (U2OS; 48 h): 13% and 7% and 6% and 5% | Population Tubulin-Different-Phenotype (%) (U2OS; 48 h): 84% and 100% and 92% and 97% | Population Apoptotic (%) (Fibroblast; 12 h): 44% and 47% and 48% and 42% | Population Fragmented Nuclei (%) (Fibroblast; 12 h): 9% and 12% and 13% and 8% | Population Healthy Nuclei (%) (Fibroblast; 12 h): 76% and 61% and 68% and 72% | Population Hoechst High Intensity Objects (%) (Fibroblast; 12 h): 0% | Population Membrane Permeable-Phenotype (%) (Fibroblast; 12 h): 6% and 4% and 1% | Population Mitochondria Different-Phenotype (%) (Fibroblast; 12 h): 0% and 1% and 2% | Population Mitotic Cells (%) (Fibroblast; 12 h): 56% and 52% and 51% and 57% | Population Normal (%) (Fibroblast; 12 h): 100% | Population Pyknosed Nuclei (%) (Fibroblast; 12 h): 13% and 26% and 18% and 19% | Population Tubulin-Different-Phenotype (%) (Fibroblast; 12 h): 10% and 4% and 8% and 6% | Total Cell Count (Fibroblast; 12 h): 181 and 157 and 188 and 182 | Population Apoptotic (%) (Fibroblast; 24 h): 55% and 53% and 47% and 66% | Population Fragmented Nuclei (%) (Fibroblast; 24 h): 11% and 12% | Population Healthy Nuclei (%) (Fibroblast; 24 h): 77% and 55% and 71% and 69% | Population Hoechst High Intensity Objects (%) (Fibroblast; 24 h): 0% and 1% | Population Membrane Permeable-Phenotype (%) (Fibroblast; 24 h): 6% and 2% | Population Mitochondria Different-Phenotype (%) (Fibroblast; 24 h): 0% and 1% and 3% | Population Mitotic Cells (%) (Fibroblast; 24 h): 45% and 46% and 52% and 33% | Population Normal (%) (Fibroblast; 24 h): 100% and 98% | Population Pyknosed Nuclei (%) (Fibroblast; 24 h): 11% and 32% and 17% | Population Tubulin-Different-Phenotype (%) (Fibroblast; 24 h): 11% and 3% and 7% and 12% | Total Cell Count (Fibroblast; 24 h): 171 and 168 and 198 and 188 | Population Apoptotic (%) (Fibroblast; 48 h): 90% and 64% and 75% and 60% | Population Fragmented Nuclei (%) (Fibroblast; 48 h): 12% and 14% and 15% | Population Healthy Nuclei (%) (Fibroblast; 48 h): 81% and 64% and 68% | Population Hoechst High Intensity Objects (%) (Fibroblast; 48 h): 0% | Population Membrane Permeable-Phenotype (%) (Fibroblast; 48 h): 5% and 1% and 7% | Population Mitochondria Different-Phenotype (%) (Fibroblast; 48 h): 0% and 1% | Population Normal (%) (Fibroblast; 48 h): 100% and 99% | Population Tubulin-Different-Phenotype (%) (Fibroblast; 48 h): 6% and 5% | Total Cell Count (Fibroblast; 48 h): 169 and 162 and 205 and 188 | Population Apoptotic (%) (HEK-293T; 12 h): 61% and 33% and 40% and 57% | Population Fragmented Nuclei (%) (HEK-293T; 12 h): 7% and 2% and 3% and 6% | Population Healthy Nuclei (%) (HEK-293T; 12 h): 79% and 88% and 83% and 81% | Population Hoechst High Intensity Objects (%) (HEK-293T; 12 h): 10% and 5% and 4% and 8% | Population Membrane Permeable-Phenotype (%) (HEK-293T; 12 h): 1% and 3% | Population Mitochondria Different-Phenotype (%) (HEK-293T; 12 h): 14% and 13% and 16% and 17% | Population Mitotic Cells (%) (HEK-293T; 12 h): 38% and 66% and 59% and 42% | Population Normal (%) (HEK-293T; 12 h): 89% and 94% and 95% and 91% | Population Pyknosed Nuclei (%) (HEK-293T; 12 h): 13% and 8% and 12% and 11% | Population Tubulin-Different-Phenotype (%) (HEK-293T; 12 h): 50% and 43% and 44% and 49% | Total Cell Count (HEK-293T; 12 h): 558 and 637 and 534 and 641 | Population Apoptotic (%) (HEK-293T; 24 h): 44% [middle of 4 runs] | Population Fragmented Nuclei (%) (HEK-293T; 24 h): 5% and 8% and 2% and 10% | Population Healthy Nuclei (%) (HEK-293T; 24 h): 86% and 81% and 90% | Population Hoechst High Intensity Objects (%) (HEK-293T; 24 h): 7% and 9% and 6% and 8% | Population Membrane Permeable-Phenotype (%) (HEK-293T; 24 h): 3% and 2% | Population Mitochondria Different-Phenotype (%) (HEK-293T; 24 h): 4% and 2% and 7% and 3% | Population Mitotic Cells (%) (HEK-293T; 24 h): 67% and 34% and 68% and 55% | Population Normal (%) (HEK-293T; 24 h): 92% and 90% and 93% and 91% | Population Pyknosed Nuclei (%) (HEK-293T; 24 h): 8% and 9% and 6% | Population Tubulin-Different-Phenotype (%) (HEK-293T; 24 h): 26% and 22% and 28% and 17% | Total Cell Count (HEK-293T; 24 h): 1037 and 963 and 742 and 1134 | Population Apoptotic (%) (HEK-293T; 48 h): 13% and 14% and 23% and 21% | Population Fragmented Nuclei (%) (HEK-293T; 48 h): 13% and 15% and 10% and 17% | Population Healthy Nuclei (%) (HEK-293T; 48 h): 83% and 79% and 85% and 80% | Population Hoechst High Intensity Objects (%) (HEK-293T; 48 h): 10% and 9% and 11% | Population Membrane Permeable-Phenotype (%) (HEK-293T; 48 h): 5% and 3% and 2% | Population Mitochondria Different-Phenotype (%) (HEK-293T; 48 h): 0% | Population Mitotic Cells (%) (HEK-293T; 48 h): 86% and 85% and 76% and 78% | Population Normal (%) (HEK-293T; 48 h): 89% and 90% and 88% | Population Pyknosed Nuclei (%) (HEK-293T; 48 h): 3% and 4% and 2% | Population Tubulin-Different-Phenotype (%) (HEK-293T; 48 h): 13% and 5% and 14% and 6% | Total Cell Count (HEK-293T; 48 h): 2746 and 2725 and 1654 and 2990
